Experimental data from ChEMBL document CHEMBL1157805, “Virtual screening, selection and development of a benzindolone structural scaffold for inhibition of lumazine synthase” (Bioorg Med Chem, 2010).

What was measured:
[1] = substrate: CCOC(=O)C(=O)Nc1c(Cl)[nH]c(=O)[nH]c1=O; assay: (§1) Activity at Mycobacterium tuberculosis recombinant lumazine synthase after 30 mins by fluorescence assay
In short: (§2)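 Recombinant M. tuberculosis lumazine synthase (2 μM) in 100 mM Tris-HCl pH 7.0, 100 mM NaCl, 5 mM DTT, 2% DMSO. Dihydroxybutanone phosphate was fixed at 100 μM, pyrimidinedione substrate varied 3–100 μM, and inhibitor 0–200 μM. Reactions were started with the pyrimidinedione substrate. Lumazine formation was read at 408 nm for 30 min at 27 °C. Velocity–substrate data were fitted by nonlinear regression to alternative inhibition models.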

[2] = substrate: O=C1Nc2ccc(S(=O)(=O)NCCCCCCOP(=O)(O)O)c3cccc1c23; assay: as §1; in short: as §2
[3] = substrate: O=C1Nc2ccc(S(=O)(=O)NCCCCCOP(=O)(O)O)c3cccc1c23; assay: as §1; in short: as §2
[4] = substrate: O=C1Nc2ccc(S(=O)(=O)NCCCCOP(=O)(O)O)c3cccc1c23; assay: as §1; in short: as §2
[5] = substrate: O=C1Nc2ccc(S(=O)(=O)NCCCOP(=O)(O)O)c3cccc1c23; assay: as §1; in short: as §2
[6] = substrate: O=C1Nc2ccc(S(=O)(=O)NCCOP(=O)(O)O)c3cccc1c23; assay: as §1; in short: as §2

B1: 6,7-dimethyl-8-ribityllumazine synthase (Mycobacterium tuberculosis), P9WHE9 (protein)
chain: MKGGAGVPDLPSLDASGVRLAIVASSWHGKICDALLDGARKVAAGCGLDDPTVVRVLGAIEIPVVAQELARNHDAVVALGVVIRGQTPHFDYVCDAVTQGLTRVSLDSSTPIANGVLTTNTEEQALDRAGLPTSAEDKGAQATVAALATALTLRELRAHS
[1]
  kcat: 0.0102 s⁻¹
[2]
  kcat: 0.0075 s⁻¹
[3]
  kcat: 0.0075 s⁻¹
[4]
  kcat: 0.00733 s⁻¹
[5]
  kcat: 0.0075 s⁻¹
[6]
  kcat: 0.00683 s⁻¹
